Measurements: PMC3144758 (Bioorganic chemistry, 2010)

Molecular target: Tip60 (Homo sapiens, UniProt Q92993)
Experiment: Radioactive HAT inhibition assay, Tip60
Type: biochemical
Procedure, shortened: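 Recombinant Tip60 acetylates H4 N-terminal 20-mer peptide (100 μM) using [14C]acetyl-CoA (10 μM) at varied DMSO levels, 30 °C, in 50 mM HEPES pH 8.0, 0.1 mM EDTA, 50 μg/mL BSA, 1 mM DTT. Enzyme added after 5 min equilibration. Initial rates measured (<10% substrate consumed) by P81 filter binding, bicarbonate washes and scintillation. Readouts are fractional activity retained and IC50 (50% activity blocked). Runs at least twice.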

Chain of Tip60 (Q92993 whole entry): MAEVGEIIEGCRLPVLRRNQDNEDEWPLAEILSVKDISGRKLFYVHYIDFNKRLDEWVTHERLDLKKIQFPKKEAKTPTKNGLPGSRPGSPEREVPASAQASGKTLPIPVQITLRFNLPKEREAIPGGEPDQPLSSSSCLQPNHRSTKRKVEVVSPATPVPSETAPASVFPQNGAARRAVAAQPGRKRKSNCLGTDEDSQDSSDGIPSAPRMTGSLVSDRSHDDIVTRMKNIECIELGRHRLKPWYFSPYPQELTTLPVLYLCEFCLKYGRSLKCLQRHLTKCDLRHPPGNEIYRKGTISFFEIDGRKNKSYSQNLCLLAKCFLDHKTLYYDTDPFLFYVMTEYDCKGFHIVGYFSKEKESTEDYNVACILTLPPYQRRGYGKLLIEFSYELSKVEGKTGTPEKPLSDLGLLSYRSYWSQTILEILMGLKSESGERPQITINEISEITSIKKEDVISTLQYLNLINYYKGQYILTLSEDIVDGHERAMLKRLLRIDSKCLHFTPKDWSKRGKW

IC50 of DMSO on Tip60 activity (DMSO (v/v), H4-20 100 μM, [14C]acetyl-CoA 10 μM): 37% | Retained activity of Tip60 (at 30% of DMSO): 90%
Compound: C[S+](C)[O-] [DMSO]
